Test results published in ChEMBL document CHEMBL2069182, “Discovery and optimization of a novel series of GPR142 agonists for the treatment of type 2 diabetes mellitus” (Bioorg Med Chem Lett, 2012).

Columns and labels:
[1] = target: T1, Probable G-protein coupled receptor 142 (Homo sapiens, UniProt Q7Z601); experiment: Agonist activity at human GPR142 expressed in HEK293 cells assessed as inositol phosphate accumulation using [3H]-inositol after 1 hr by scintillation counting; assay type: functional, cell-based
T1 sequence (Q7Z601 whole entry): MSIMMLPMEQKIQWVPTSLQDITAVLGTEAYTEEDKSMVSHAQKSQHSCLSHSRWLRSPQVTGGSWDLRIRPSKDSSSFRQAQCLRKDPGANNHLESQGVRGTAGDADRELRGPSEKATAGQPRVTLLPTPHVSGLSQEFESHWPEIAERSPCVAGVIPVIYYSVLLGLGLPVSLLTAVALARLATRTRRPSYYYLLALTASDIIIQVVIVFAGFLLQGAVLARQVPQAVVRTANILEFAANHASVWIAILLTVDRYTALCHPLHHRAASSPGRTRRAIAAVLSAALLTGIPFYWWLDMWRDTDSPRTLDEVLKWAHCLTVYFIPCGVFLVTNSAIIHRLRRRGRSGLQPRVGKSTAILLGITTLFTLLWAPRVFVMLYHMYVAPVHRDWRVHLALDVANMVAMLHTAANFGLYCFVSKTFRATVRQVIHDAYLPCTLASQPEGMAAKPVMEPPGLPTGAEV
In short: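 HEK293 cells plated at 25,000/well, next day (80–90% confluent) transfected with 100 ng receptor plasmid per well by Lipofectamine; after 6 h switched to inositol-free DMEM/10% dialyzed FCS with 1 µCi/mL [3H]-inositol overnight. Washed in HBSS, then compound dilutions (DMSO) in HBSS/0.01% BSA plus 10 mM LiCl, 37 °C, 1 h. Lysed in ice-cold 20 mM formic acid, 4 °C 5 h, then yttrium silicate SPA beads, scintillation counting. Emax as % of maximal response to 10 mM tryptophan.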

[2] = target: T2, Probable G-protein coupled receptor 142 (Homo sapiens) (UniProt Q7Z601); experiment: Agonist activity at human GPR142 expressed in HEK293 cells assessed as inositol phosphate accumulation using [3H]-inositol after 1 hr by scintillation counting relative to tryptophan; assay type: functional, cell-based
T2 sequence (whole entry): T1 sequence (Q7Z601 whole entry)
In short: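 HEK293 cells on poly-D-lysine were transfected next day with 100 ng receptor plasmid/well, then labelled overnight with 1 µCi/mL [3H]-inositol in inositol-free DMEM/10% dialyzed FCS. Cells got graded compound in HBSS/0.01% BSA with 10 mM LiCl for 1 h at 37 °C. They were lysed in ice-cold 20 mM formic acid and counted with yttrium silicate SPA beads. EC50 given; Emax as % of maximal tryptophan response at 10 mM.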

CYP3A4 = CYP3A4 (Homo sapiens, UniProt P08684); experiment: Inhibition of CYP3A4 at 3 uM; assay type: ADME
CYP2D6 = CYP2D6 (Homo sapiens, UniProt P10635); experiment: Inhibition of CYP2D6 at 3 uM; assay type: ADME
[3] = target: T1, Probable G-protein coupled receptor 142; experiment: Agonist activity at human GPR142 expressed in HEK293 cells assessed as inositol phosphate accumulation using [3H]-inositol after 1 hr by scintillation counting in presence of human serum; assay type: functional, cell-based
In short: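 Same transfected HEK293 [3H]-inositol IP accumulation protocol as buffer assay, but compound incubation (10 mM LiCl, 37 °C, 1 h) run in 100% human serum instead of HBSS/0.01% BSA. Formic acid lysis, SPA bead scintillation read-out. Emax expressed as % of maximal 10 mM tryptophan response.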

[4] = target: T3, Probable G-protein coupled receptor 142 (Mus musculus, UniProt Q7TQN9); experiment: Agonist activity at mouse GPR142 assessed as inositol phosphate accumulation; assay type: functional
T3 sequence (Q7TQN9 whole entry): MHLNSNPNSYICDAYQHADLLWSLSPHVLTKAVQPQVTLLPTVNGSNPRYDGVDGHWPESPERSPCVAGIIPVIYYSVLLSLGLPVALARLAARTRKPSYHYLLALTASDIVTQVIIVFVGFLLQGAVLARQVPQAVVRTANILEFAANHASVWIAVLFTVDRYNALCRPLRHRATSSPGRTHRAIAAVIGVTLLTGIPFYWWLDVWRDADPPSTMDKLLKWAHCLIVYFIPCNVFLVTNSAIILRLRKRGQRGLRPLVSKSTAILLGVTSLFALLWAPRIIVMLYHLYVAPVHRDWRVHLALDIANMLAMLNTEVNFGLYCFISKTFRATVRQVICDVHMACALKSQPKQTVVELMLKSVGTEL

[5] = target: T2, Probable G-protein coupled receptor 142 (Homo sapiens); experiment: Agonist activity at human GPR142 expressed in HEK293 cells assessed as inositol phosphate accumulation using [3H]-inositol after 1 hr by scintillation counting in presence of human serum relative to tryptophan; assay type: functional, cell-based
In short: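 Transiently transfected HEK293 cells were labelled overnight with 1 µCi/mL tritiated inositol, then given graded compound in 100% human serum (in place of HBSS/0.01% BSA) with 10 mM LiCl for 1 h at 37 °C. Lysis was in ice-cold 20 mM formic acid, with SPA-bead scintillation read-out. EC50 given; Emax as % of maximal tryptophan response.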

Cytochrome P450 3A4 = Cytochrome P450 3A4 (Homo sapiens, UniProt P08684); experiment: Inhibition of CYP3A4; assay type: ADME
Cytochrome P450 2D6 = Cytochrome P450 2D6 (Homo sapiens, UniProt P10635); experiment: Inhibition of CYP2D6; assay type: ADME
Rattus norvegicus = experiment: Clearance in rat at 0.5 mg/kg, iv; assay type: ADME, organism-based; design: dose 0.5 mg/kg, route intravenous; conditions: in vivo
In short: (§1)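 Rats dosed iv at 0.5 mg/kg; clearance, steady-state volume of distribution and mean residence time derived.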

[6] = Volume of distribution at steady state in rat at 0.5 mg/kg, iv; assay type: ADME, organism-based; design: dose 0.5 mg/kg, route intravenous; conditions: in vivo, read-out: Vdss; in short: as §1
[7] = Mean residence time in rat at 0.5 mg/kg, iv; assay type: ADME, organism-based; design: dose 0.5 mg/kg, route intravenous; conditions: in vivo; in short: as §1
[8] = Oral bioavailability in rat at 2 mg/kg; assay type: ADME, organism-based; conditions: in vivo
In short: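 Rats given 2.0 mg/kg po; bioavailability (%F) determined against iv dosing at 0.5 mg/kg.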

[9] = Metabolic stability in rat liver microsomes assessed as compound remaining after 30 mins; assay type: ADME, Microsome; conditions: read-out: Stability
In short: (§2)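 Human or rat liver microsomes incubated with compound for 30 min; percent parent remaining quantified by LC/MS in a high-throughput format.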

[10] = Metabolic stability in human liver microsomes assessed as compound remaining after 30 mins; assay type: ADME, Microsome; conditions: read-out: Stability; in short: as §2
Cytochrome P450 2C9 = Cytochrome P450 2C9 (Homo sapiens, UniProt P11712); experiment: Inhibition of CYP2C9; assay type: ADME
Hepatocyte = experiment: Clearance in rat hepatocytes assessed per 10^-6 cells; assay type: ADME, cell-based
[11] = Half life in rat hepatocytes; assay type: ADME, cell-based, Liver, Hepatocyte
[12] = Induction of insulin secretion in mouse pancreatic islets in presence of 16.7 mM of glucose; assay type: functional; conditions: Pancreatic islet
In short: (§3)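 Isolated mouse islets stimulated in 16.7 mM glucose with 0.625% HSA and 1% DMSO; insulin secretion measured, Emax reported as percentage.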

[13] = Induction of insulin secretion in mouse pancreatic islets in presence of 16.7 mM of glucose relative to control; assay type: functional; conditions: Pancreatic islet; in short: as §3

Sequence of CYP3A4 (P08684 whole entry): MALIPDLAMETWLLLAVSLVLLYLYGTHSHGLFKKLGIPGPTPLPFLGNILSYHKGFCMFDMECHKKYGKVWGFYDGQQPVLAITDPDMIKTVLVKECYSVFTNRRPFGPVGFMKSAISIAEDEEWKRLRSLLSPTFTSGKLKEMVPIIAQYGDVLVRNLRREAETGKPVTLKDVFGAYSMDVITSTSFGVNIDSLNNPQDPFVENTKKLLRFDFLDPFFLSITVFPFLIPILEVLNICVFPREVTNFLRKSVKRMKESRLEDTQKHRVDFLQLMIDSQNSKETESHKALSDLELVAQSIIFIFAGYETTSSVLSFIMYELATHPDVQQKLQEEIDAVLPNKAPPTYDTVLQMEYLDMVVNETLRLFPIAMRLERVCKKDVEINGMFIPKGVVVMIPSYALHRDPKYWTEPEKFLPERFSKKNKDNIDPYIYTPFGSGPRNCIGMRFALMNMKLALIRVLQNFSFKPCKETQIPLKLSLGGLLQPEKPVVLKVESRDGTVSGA
Sequence of CYP2D6 (P10635 whole entry): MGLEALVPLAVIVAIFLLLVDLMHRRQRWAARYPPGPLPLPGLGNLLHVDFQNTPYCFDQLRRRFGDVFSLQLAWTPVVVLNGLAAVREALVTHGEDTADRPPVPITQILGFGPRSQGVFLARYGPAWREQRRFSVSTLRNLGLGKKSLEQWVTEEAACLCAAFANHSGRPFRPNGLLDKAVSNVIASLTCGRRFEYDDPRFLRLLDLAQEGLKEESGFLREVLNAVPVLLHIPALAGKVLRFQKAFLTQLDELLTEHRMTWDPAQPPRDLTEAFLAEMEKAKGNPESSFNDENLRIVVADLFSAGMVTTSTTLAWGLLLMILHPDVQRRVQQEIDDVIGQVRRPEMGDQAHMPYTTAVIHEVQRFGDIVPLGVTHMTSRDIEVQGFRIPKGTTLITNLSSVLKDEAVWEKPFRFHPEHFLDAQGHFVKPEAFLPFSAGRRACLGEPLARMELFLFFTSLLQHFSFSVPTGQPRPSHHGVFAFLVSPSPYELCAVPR
Sequence of Cytochrome P450 3A4 (P08684 whole entry): as the sequence (P08684 whole entry) above
Sequence of Cytochrome P450 2D6 (P10635 whole entry): as the sequence (P10635 whole entry) above
Sequence of Cytochrome P450 2C9 (P11712 whole entry): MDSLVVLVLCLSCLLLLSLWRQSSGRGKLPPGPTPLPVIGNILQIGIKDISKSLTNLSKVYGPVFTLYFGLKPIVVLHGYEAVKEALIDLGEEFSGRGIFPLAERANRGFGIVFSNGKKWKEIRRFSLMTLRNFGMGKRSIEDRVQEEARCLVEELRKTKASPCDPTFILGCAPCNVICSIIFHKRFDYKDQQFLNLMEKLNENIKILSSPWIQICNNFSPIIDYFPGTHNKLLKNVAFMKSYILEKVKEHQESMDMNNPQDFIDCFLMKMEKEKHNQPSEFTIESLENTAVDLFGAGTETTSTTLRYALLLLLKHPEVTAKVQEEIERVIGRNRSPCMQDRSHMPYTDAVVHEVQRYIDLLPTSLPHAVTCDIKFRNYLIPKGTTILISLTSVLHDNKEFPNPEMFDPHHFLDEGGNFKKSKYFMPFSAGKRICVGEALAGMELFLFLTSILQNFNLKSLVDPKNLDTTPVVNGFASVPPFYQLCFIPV

Structure (SMILES)	EC50 [1] [nM]	Emax [2] [%]	inhibition at 3 µM (CYP3A4) [%]	inhibition at 3 µM (CYP2D6) [%]	further results
N[C@H](Cc1ccccc1)C(=O)Nc1cc(-c2ccncc2)c[nH]c1=O	13000	93			
N[C@@H](Cc1ccccc1Cl)C(=O)Nc1cc(-c2ccncc2)c[nH]c1=O	> 33000	42			
O=C(Nc1cccc(-c2ccccc2)c1)[C@H](Cc1ccccc1)NCc1cscn1	640		57	46	
COc1ccc(NC(=O)[C@H](Cc2ccccc2)NCc2cscn2)cc1-c1ccncc1	240				EC50 [3]: 980 nM
O=C(Nc1cc(-c2ccncc2)c[nH]c1=O)[C@H](Cc1ccccc1)NCCc1ccccc1	780	67			
N[C@@H](Cc1ccccc1)C(=O)Nc1cc(-c2ccncc2)c[nH]c1=O	4800	115			EC50 [4]: 1400 nM
Cn1ccc(-c2cccc(NC(=O)[C@H](Cc3ccccc3)NCc3cscn3)c2)n1	1900		30	12	
O=C(Nc1ccccc1)[C@H](Cc1ccccc1)NCc1cscn1	3300		24	36	
N[C@@H](Cc1ccc(F)cc1)C(=O)Nc1cc(-c2ccncc2)c[nH]c1=O	4200	102			
O=C(Nc1nccc(-c2ccncc2)n1)[C@H](Cc1ccccc1)NCc1cscn1	360				EC50 [3]: 290 nM
Cc1ccc(C[C@H](N)C(=O)Nc2cc(-c3ccncc3)c[nH]c2=O)cc1	6600	73			
N[C@@H](CC1CCCCC1)C(=O)Nc1cc(-c2ccncc2)c[nH]c1=O	> 33000	30			
N[C@@H](Cc1cccc(Cl)c1)C(=O)Nc1cc(-c2ccncc2)c[nH]c1=O	> 33000	50			
Cn1cc(-c2c[nH]c(=O)c(NC(=O)[C@H](Cc3ccccc3)NCc3cscn3)c2)cn1	230		24	21	
N#Cc1ccc(C[C@H](N)C(=O)Nc2cc(-c3ccncc3)c[nH]c2=O)cc1	4600	79			
O=C(Nc1cc(-c2ccncc2)c[nH]c1=O)[C@H](Cc1ccccc1)NCC1CC1	760	106			
O=C(Nc1cc(-c2ccncc2)c[nH]c1=O)[C@H](Cc1ccccc1)NCc1ccccc1	830	97			
NCC(=O)Nc1cc(-c2ccncc2)c[nH]c1=O	> 33000				
N[C@H](C(=O)Nc1cc(-c2ccncc2)c[nH]c1=O)c1ccccc1	> 33000				
COc1ccc(C[C@H](N)C(=O)Nc2cc(-c3ccncc3)c[nH]c2=O)cc1	25000	40			
N[C@@H](Cc1ccc(Cl)cc1)C(=O)Nc1cc(-c2ccncc2)c[nH]c1=O	3800	105			
O=C(CCc1ccccc1)Nc1cc(-c2ccncc2)c[nH]c1=O	> 33000				
CC(=O)N[C@@H](Cc1ccccc1)C(=O)Nc1cc(-c2ccncc2)c[nH]c1=O	> 33000				

Molecules with a lower EC50 [1], results first:

EC50 [1] [nM]	Emax [2] [%]	inhibition at 3 µM (CYP3A4) [%]	inhibition at 3 µM (CYP2D6) [%]	Structure (SMILES)	further results
180		82	90	O=C(Nc1cccc(-c2cn[nH]c2)c1)[C@H](Cc1ccccc1)NCc1cscn1	
67		97	95	O=C(Nc1cccc(-c2ccncc2)c1)[C@H](Cc1ccccc1)NCc1cscn1	EC50 [3]: 970 nM
180		36	42	Cn1cc(-c2cccc(NC(=O)[C@H](Cc3ccccc3)NCc3cscn3)c2)cn1	
89				COc1ccc(-c2ccncc2)cc1NC(=O)[C@H](Cc1ccccc1)NCc1cscn1	EC50 [3]: 1000 nM
53				COc1cc(NC(=O)[C@H](Cc2ccccc2)NCc2cscn2)cc(-c2ccncc2)c1	EC50 [3]: 810 nM
67	90	22	20	Cc1cc(-c2c[nH]c(=O)c(NC(=O)[C@H](Cc3ccccc3)NCc3cscn3)c2)ccn1	EC50 [3]: 290 nM; Emax [5]: 97%; IC50 (Cytochrome P450 3A4): > 30000 nM; IC50 (Cytochrome P450 2D6): > 30000 nM; clearance (Rattus norvegicus): 43.3 mL/min/kg; Vd [6]: 0.75 L/kg; MRT [7]: 18 min; bioavailability [8]: 19%; remaining at 0.5 h [9]: 11%; remaining at 0.5 h [10]: 10%
52		63	74	Cc1cc(-c2cccc(NC(=O)[C@H](Cc3ccccc3)NCc3cscn3)c2)ccn1	
210		38	42	Nc1cc(-c2cccc(NC(=O)[C@H](Cc3ccccc3)NCc3cscn3)c2)ccn1	
200		18	29	O=C(Nc1cc(-c2ccn[nH]2)c[nH]c1=O)[C@H](Cc1ccccc1)NCc1cscn1	
67		59	36	O=C(Nc1cccc(-c2cc[nH]n2)c1)[C@H](Cc1ccccc1)NCc1cscn1	
110				O=C(O)c1cc(NC(=O)[C@H](Cc2ccccc2)NCc2cscn2)cc(-c2ccncc2)c1	EC50 [3]: 480 nM; IC50 (Cytochrome P450 3A4): > 30000 nM; IC50 (Cytochrome P450 2D6): > 30000 nM; IC50 (Cytochrome P450 2C9): > 30000 nM; clearance (Rattus norvegicus): 48.3 mL/min/kg; Vd [6]: 0.5 L/kg; MRT [7]: 12 min; bioavailability [8]: 0%; remaining at 0.5 h [9]: 74%; CLH (Hepatocyte): 18 µL/min; half-life [11]: 39 min
93	120	97	95	O=C(Nc1cc(-c2ccncc2)c[nH]c1=O)[C@H](Cc1ccccc1)NCc1cscn1	EC50 [3]: 500 nM; Emax [5]: 100%; EC50 [12]: 2700 nM; Emax [13]: 88%
